{"data": "Measurements of several laboratories", "target": "Serine/threonine-protein kinase 32C (STK32C, Homo sapiens, UniProt Q86UX6)", "note": "Protocols differ between the studies behind these lines."}
{"SMILES": "C[C@@H]1CN(c2ccc3ncc(-c4ccc5[nH]nc(C6CC6)c5c4)n3n2)C[C@H](C)O1", "observed": "binding", "technique": "competition with immobilised ligand", "concentration": "0.5 µM", "remaining binding [%]": 100}
{"SMILES": "CN(c1nccc(-c2cnn3ncccc23)n1)C1CC1", "observed": "binding", "concentration": "1 µM", "remaining binding [%]": 70}
{"SMILES": "CC1=C(C#N)C(c2ccc3c(c2)c(NC(=O)c2ccccc2C)nn3C)C(C#N)=C(C)N1", "observed": "cell-free assay", "technique": "competition with immobilised ligand", "concentration": "1 µM", "remaining binding [%]": 79}
{"SMILES": "Nc1ncc2c(n1)-c1c([nH]c3ccc(C#CC4CC4)cc13)CCCC2", "observed": "binding", "technique": "competition with immobilised ligand", "concentration": "1 µM", "remaining binding [%]": 100}
{"SMILES": "O=C(NCC1CCOCC1)c1n[nH]cc1NC(=O)c1c(F)cccc1F", "observed": "binding", "technique": "competition with immobilised ligand", "concentration": "1 µM", "remaining binding [%]": 100}
{"SMILES": "O=C(NCCCN1CCOCC1)c1ccc(Nc2ncc(Cl)c(-c3ccc(Cl)s3)n2)cc1", "observed": "binding", "technique": "competition with immobilised ligand", "concentration": "1 µM", "remaining binding [%]": 100}
{"SMILES": "N[C@@H]1CCN(c2nccc(-c3cnn4ncccc34)n2)C1", "observed": "binding", "concentration": "1 µM", "remaining binding [%]": 99}
{"SMILES": "CN1CCN(c2cnc3c(C4CCN(C(=O)c5ccc(OC(F)(F)F)cc5N)CC4)ncnc3c2)CC1", "observed": "cell-free assay", "technique": "competition with immobilised ligand", "concentration": "1 µM", "remaining binding [%]": 100}
{"SMILES": "COc1ncc2cc3ccccc3nc2c1C#N", "observed": "cell-free assay", "technique": "competition with immobilised ligand", "concentration": "5 µM", "remaining binding [%]": 100}
{"SMILES": "C[C@@H]1CCN(c2nccc(-c3cnn4ncccc34)n2)C1", "observed": "binding", "concentration": "1 µM", "remaining binding [%]": 83}
{"SMILES": "Cc1c[nH]c2nccc(Oc3c(F)cc(Nc4cc(Cl)nc(N)n4)cc3F)c12", "observed": "cell-free assay", "technique": "competition with immobilised ligand", "concentration": "0.1 µM", "remaining binding [%]": 93}
{"SMILES": "F[C@@H]1CCN(c2nccc(-c3cnn4ncccc34)n2)C1", "observed": "binding", "concentration": "1 µM", "remaining binding [%]": 89}
{"SMILES": "COc1cnc(Nc2cccc(S(N)(=O)=O)c2)nc1N1CCN(c2ccccc2)CC1", "observed": "binding", "technique": "competition with immobilised ligand", "concentration": "1 µM", "remaining binding [%]": 100}
{"SMILES": "COc1cc(-c2cn(C3CCc4c(F)cccc4N(CC(F)(F)F)C3=O)nn2)ccc1-n1cnc(C)c1 (centres unmarked)", "observed": "cell-free assay", "technique": "competition with immobilised ligand", "concentration": "1 µM", "remaining binding [%]": 100}
{"SMILES": "O=C(c1ccc(Nc2ncc(Cl)c(-c3cc4ccccc4s3)n2)cc1)N1CCC(N2CCCC2)CC1", "observed": "binding", "technique": "competition with immobilised ligand", "concentration": "1 µM", "remaining binding [%]": 100}
{"SMILES": "Cc1c(NC(=O)c2cc(C(N)=O)nc3cc(F)ccc23)c(C(F)(F)F)nn1Cc1ccc(C#N)cc1", "observed": "binding", "technique": "competition with immobilised ligand", "concentration": "1 µM", "remaining binding [%]": 69}
{"SMILES": "Cc1cnn2ncc(-c3ccnc(N(C)C)n3)c2c1", "observed": "binding", "concentration": "1 µM", "remaining binding [%]": 100}
